# Test results from ChEMBL document CHEMBL4715736, “Identification of anticancer agents based on the thieno[2,3-b]pyridine and 1H-pyrazole molecular scaffolds” (2016).
# How the values were obtained:
# Type in all cases: functional
# SK-MEL-28 [1] = test: Growth inhibition of human SK-MEL-28 cells incubated for 48 hrs by sulforhodamine B assay
# How it was run: (§1)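 NCI DTP 60-line human tumour panel. Dose-response curves were run only for ligands active in the initial 10 µM screen. GI50 (concentration giving 50% of maximal inhibition of proliferation) and TGI (concentration giving total growth inhibition) were derived from these curves.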
# OVCAR-4 = test: Growth inhibition of human OVCAR-4 cells assessed as cell growth at 0.1 uM incubated for 48 hrs by sulforhodamine B assay relative to control; conditions: read-out: Activity
# KM12 [2] = test: Growth inhibition of human KM12 cells assessed as cell growth at 1 uM incubated for 48 hrs by sulforhodamine B assay relative to control; conditions: read-out: Activity
# DU-145 = test: Growth inhibition of human DU-145 cells assessed as cell growth at 0.1 uM incubated for 48 hrs by sulforhodamine B assay relative to control; conditions: read-out: Activity
# How it was run: (§2)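 NCI Developmental Therapeutics Program NCI60 panel. Compounds that were active in the 10 µM one-dose screen went on to dose–response testing. Growth at each concentration is expressed relative to untreated control (100%). GI50 (concentration giving 50% of maximal inhibition of proliferation) and TGI (concentration giving total growth inhibition) were derived from the curves.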
# SK-MEL-28 [3] = test: Growth inhibition of human SK-MEL-28 cells assessed as cell growth at 1 uM incubated for 48 hrs by sulforhodamine B assay relative to control; conditions: read-out: Activity
# NCI-H23 = test: Growth inhibition of human NCI-H23 cells assessed as cell growth at 100 uM incubated for 48 hrs by sulforhodamine B assay relative to control; conditions: read-out: Activity
# SK-MEL-2 [4] = test: Growth inhibition of human SK-MEL-2 cells assessed as cell growth at 100 uM incubated for 48 hrs by sulforhodamine B assay relative to control; conditions: read-out: Activity
# M14 = test: Growth inhibition of human M14 cells assessed as cell growth at 0.01 uM incubated for 48 hrs by sulforhodamine B assay relative to control; conditions: read-out: Activity
# A549 = test: Growth inhibition of human A549/ATCC cells assessed as cell growth at 1 uM incubated for 48 hrs by sulforhodamine B assay relative to control; conditions: read-out: Activity; how it was run: as §2
# 786-0 = test: Growth inhibition of human 786-0 cells assessed as cell growth at 0.1 uM incubated for 48 hrs by sulforhodamine B assay relative to control; conditions: read-out: Activity; how it was run: as §2
# OVCAR-8 = test: Growth inhibition of human OVCAR-8 cells assessed as cell growth at 1 uM incubated for 48 hrs by sulforhodamine B assay relative to control; conditions: read-out: Activity
# SK-OV-3 = test: Growth inhibition of human SK-OV-3 cells assessed as cell growth at 1 uM incubated for 48 hrs by sulforhodamine B assay relative to control; conditions: read-out: Activity
# SR = test: Growth inhibition of human SR cells assessed as cell growth at 1 uM incubated for 48 hrs by sulforhodamine B assay relative to control; conditions: read-out: Activity
# HOP-92 = test: Growth inhibition of human HOP-92 cells assessed as cell growth at 100 uM incubated for 48 hrs by sulforhodamine B assay relative to control; conditions: read-out: Activity
# SF-268 = test: Growth inhibition of human SF-268 cells assessed as cell growth at 100 uM incubated for 48 hrs by sulforhodamine B assay relative to control; conditions: read-out: Activity
# HCC 2998 = test: Growth inhibition of human HCC 2998 cells assessed as cell growth at 0.01 uM incubated for 48 hrs by sulforhodamine B assay relative to control; conditions: read-out: Activity; how it was run: as §2
# HCT-15 [5] = test: Growth inhibition of human HCT-15 cells assessed as cell growth at 100 uM incubated for 48 hrs by sulforhodamine B assay relative to control; conditions: read-out: Activity
# KM12 [6] = test: Growth inhibition of human KM12 cells assessed as cell growth at 0.1 uM incubated for 48 hrs by sulforhodamine B assay relative to control; conditions: read-out: Activity
# NCI-H322M = test: Growth inhibition of human NCI-H322M cells assessed as cell growth at 0.1 uM incubated for 48 hrs by sulforhodamine B assay relative to control; conditions: read-out: Activity
# SK-MEL-2 [7] = test: Growth inhibition of human SK-MEL-2 cells incubated for 48 hrs by sulforhodamine B assay; how it was run: as §1
# LOX IMVI [8] = test: Growth inhibition of human LOX IMVI cells assessed as cell growth at 0.01 uM incubated for 48 hrs by sulforhodamine B assay relative to control; conditions: read-out: Activity
# CAKI-1 = test: Growth inhibition of human CAKI-1 cells assessed as cell growth at 0.1 uM incubated for 48 hrs by sulforhodamine B assay relative to control; conditions: read-out: Activity; how it was run: as §2
# OVCAR-3 = test: Growth inhibition of human OVCAR-3 cells assessed as cell growth at 1 uM incubated for 48 hrs by sulforhodamine B assay relative to control; conditions: read-out: Activity
# TK-10 = test: Growth inhibition of human TK-10 cells assessed as cell growth at 0.1 uM incubated for 48 hrs by sulforhodamine B assay relative to control; conditions: read-out: Activity
# SW-620 = test: Growth inhibition of human SW-620 cells assessed as cell growth at 100 uM incubated for 48 hrs by sulforhodamine B assay relative to control; conditions: read-out: Activity
# HCT-15 [9] = test: Growth inhibition of human HCT-15 cells assessed as cell growth at 0.01 uM incubated for 48 hrs by sulforhodamine B assay relative to control; conditions: read-out: Activity
# SF-539 = test: Growth inhibition of human SF-539 cells assessed as cell growth at 0.1 uM incubated for 48 hrs by sulforhodamine B assay relative to control; conditions: read-out: Activity
# HCT-116 = test: Growth inhibition of human HCT-116 cells assessed as cell growth at 1 uM incubated for 48 hrs by sulforhodamine B assay relative to control; conditions: read-out: Activity
# MDA-MB-231 = test: Growth inhibition of human MDA-MB-231 cells assessed as cell growth at 1 uM incubated for 48 hrs by sulforhodamine B assay relative to control; conditions: read-out: Activity
# LOX IMVI [10] = test: Growth inhibition of human LOX IMVI cells incubated for 48 hrs by sulforhodamine B assay
# How it was run: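 NCI60 panel at the NCI Developmental Therapeutics Program. Only compounds active in the 10 µM screen went to dose-response testing. GI50, the concentration giving 50% of maximal inhibition of proliferation, and TGI, the concentration giving total growth inhibition, were derived from the dose-response curves.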
# SK-MEL-5 = test: Growth inhibition of human SK-MEL-5 cells incubated for 48 hrs by sulforhodamine B assay; how it was run: as §1
# LOX IMVI [11] = test: Growth inhibition of human LOX IMVI cells assessed as cell growth at 100 uM incubated for 48 hrs by sulforhodamine B assay relative to control; conditions: read-out: Activity
# U-251 = test: Growth inhibition of human U-251 cells assessed as cell growth at 0.01 uM incubated for 48 hrs by sulforhodamine B assay relative to control; conditions: read-out: Activity
# MDA-MB-468 = test: Growth inhibition of human MDA-MB-468 cells assessed as cell growth at 1 uM incubated for 48 hrs by sulforhodamine B assay relative to control; conditions: read-out: Activity
# OVCAR-5 = test: Growth inhibition of human OVCAR-5 cells incubated for 48 hrs by sulforhodamine B assay; how it was run: as §1
compound,measurement,setting,value
CN1CCc2nc3sc(C(N)=O)c(N)c3c(-c3cccs3)c2C1,GI50,SK-MEL-28 [1],2.91 µM
same,LC50,SK-MEL-28 [1],> 100 µM
same,TGI,SK-MEL-28 [1],9.59 µM
same,growth at 0.1 µM,OVCAR-4,107%
same,growth at 1 µM,KM12 [2],82%
same,growth at 0.1 µM,DU-145,115%
same,growth at 1 µM,SK-MEL-28 [3],95%
same,growth at 100 µM,NCI-H23,-30%
same,growth at 100 µM,SK-MEL-2 [4],-45%
same,growth at 0.01 µM,M14,107%
same,growth at 1 µM,A549,91%
same,growth at 0.1 µM,786-0,99%
same,growth at 1 µM,OVCAR-8,82%
same,growth at 1 µM,SK-OV-3,89%
same,growth at 1 µM,SR,71%
same,growth at 100 µM,HOP-92,-1%
same,growth at 100 µM,SF-268,2%
same,growth at 0.01 µM,HCC 2998,94%
same,growth at 100 µM,HCT-15 [5],6%
same,growth at 0.1 µM,KM12 [6],105%
same,growth at 0.1 µM,NCI-H322M,102%
same,GI50,SK-MEL-2 [7],2.67 µM
same,LC50,SK-MEL-2 [7],> 100 µM
same,TGI,SK-MEL-2 [7],6.22 µM
same,growth at 0.01 µM,LOX IMVI [8],97%
same,growth at 0.1 µM,CAKI-1,82%
same,growth at 1 µM,OVCAR-3,87%
same,growth at 0.1 µM,TK-10,99%
same,growth at 100 µM,SW-620,3%
same,growth at 0.01 µM,HCT-15 [9],103%
same,growth at 0.1 µM,SF-539,104%
same,growth at 1 µM,HCT-116,75%
same,growth at 1 µM,MDA-MB-231,97%
same,GI50,LOX IMVI [10],1.27 µM
same,LC50,LOX IMVI [10],> 100 µM
same,TGI,LOX IMVI [10],> 100 µM
same,GI50,SK-MEL-5,1.43 µM
same,LC50,SK-MEL-5,> 100 µM
same,TGI,SK-MEL-5,5.24 µM
same,growth at 100 µM,LOX IMVI [11],2%
same,growth at 0.01 µM,U-251,99%
same,growth at 1 µM,MDA-MB-468,77%
Cc1cccc(NC(=O)c2sc3nc4c(cc3c2N)C(=O)CCC4)c1,GI50,SK-MEL-28 [1],0.0308 µM
same,LC50,SK-MEL-28 [1],> 100 µM
same,TGI,SK-MEL-28 [1],≥ 100 µM
same,growth at 0.1 µM,OVCAR-4,82%
same,growth at 1 µM,KM12 [2],19%
same,growth at 0.1 µM,DU-145,89%
same,growth at 1 µM,SK-MEL-28 [3],47%
same,growth at 100 µM,NCI-H23,12%
same,growth at 100 µM,SK-MEL-2 [4],-74%
same,growth at 0.01 µM,M14,93%
same,growth at 1 µM,A549,19%
same,growth at 0.1 µM,786-0,80%
same,growth at 1 µM,OVCAR-8,47%
same,TGI,OVCAR-5,≥ 100 µM
same,CC50,OVCAR-5; read-out: LC50 (the source's name),> 100 µM
same,growth at 1 µM,SK-OV-3,7%
same,growth at 100 µM,HOP-92,-40%
same,growth at 100 µM,SF-268,-12%
same,growth at 0.01 µM,HCC 2998,97%
same,growth at 100 µM,HCT-15 [5],5%
same,growth at 0.1 µM,KM12 [6],65%
same,growth at 0.1 µM,NCI-H322M,84%
same,GI50,SK-MEL-2 [7],0.254 µM
same,LC50,SK-MEL-2 [7],> 100 µM
same,TGI,SK-MEL-2 [7],> 100 µM
same,growth at 0.01 µM,LOX IMVI [8],97%
same,growth at 0.1 µM,CAKI-1,73%
same,growth at 1 µM,OVCAR-3,-7%
same,growth at 0.1 µM,TK-10,82%
same,growth at 100 µM,SW-620,3%
same,growth at 0.01 µM,HCT-15 [9],88%
same,growth at 0.1 µM,SF-539,75%
same,growth at 1 µM,HCT-116,28%
same,growth at 1 µM,MDA-MB-231,40%
same,GI50,LOX IMVI [10],0.0118 µM
same,LC50,LOX IMVI [10],> 100 µM
same,TGI,LOX IMVI [10],≥ 100 µM
same,GI50,SK-MEL-5,0.169 µM
same,LC50,SK-MEL-5,> 100 µM
same,TGI,SK-MEL-5,≥ 100 µM
same,growth at 100 µM,LOX IMVI [11],-75%
same,growth at 0.01 µM,U-251,96%
same,growth at 1 µM,MDA-MB-468,5%
